# According to ChEMBL document CHEMBL1150362, “Synthesis and in vitro evaluation of a library of modified endomorphin 1 peptides” (Bioorg Med Chem, 2008):
# *1 amine or outer side, *2 acyl side, *3 side chain or, on linkers, in order; H or OH if unused. Where a SMILES comes first, the peptide text is derived from it. [ ]: non-standard residue; d: D form. The star is where a group is joined. ξ: configuration not given here. NH(β-D-Glc) = OC[C@H]1O[C@@H](N*)[C@H](O)[C@@H](O)[C@@H]1O; X1 = NC(=O)[C@H]1O[C@@H](N*)[C@H](O)[C@@H](O)[C@@H]1O; ξGly(nC16H33) = CCCCCCCCCCCCCCCCC(N)C(=O)O; Dmt = Cc1cc(O)cc(C)c1C[C@H](N)C(=O)O; ξGly(decyl) = CCCCCCCCCCC(N)C(=O)O; Suc = O=C(CCC(=O)[*:2])[*:1]; ξAoc(2) = CCCCCCC(N)C(=O)O
# Columns and labels:
# Caco-2 [1] = test: (§1) Apparent permeability from apical to basolateral side of the human Caco-2 membrane; format: ADME, cell-based
# Mu-type opioid receptor [2] = target: Mu-type opioid receptor (Rattus norvegicus, UniProt P33535); test: Displacement of [3H]DAMGO from mu opioid receptor in rat brain membrane; format: cell membranes
# Caco-2 [3] = test: (§2) Metabolic stability assessed as half life in human Caco-2 cell homogenate; format: ADME, Colon; conditions: Caco-2
# [4] = target: Delta-type opioid receptor (Rattus norvegicus, UniProt P33533); test: Displacement of […] from delta opioid receptor in rat brain membrane; format: cell membranes
# Mu-type opioid receptor [5] = target: T1, Mu-type opioid receptor (Homo sapiens, UniProt P35372); test: Agonist activity at mu opioid receptor in human SHSY5Y cells assessed as inhibition of forskolin-stimulated cAMP production; format: functional, cell-based, SH-SY5Y
# Procedure, shortened: (§3)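 SH-SY5Y cells (endogenous mu and delta opioid receptors, passages 10-20) grown in 96-well plates to 80% confluence. Peptides applied in DMEM with 30 μM forskolin for 30 min at 37°C. Lysed cells read by cAMP enzyme immunoassay (TMB, 450 nm) against a 0-3.2 pmol standard curve, expressed relative to the maximal forskolin response. Three experiments in triplicate; IC50 from concentration-response curves.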
# Mu-type opioid receptor [6] = target: T1, Mu-type opioid receptor; test: Displacement of [3H]DAMGO from mu opioid receptor in human SHSY5Y cells; format: cell-based, SH-SY5Y
# Procedure, shortened: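 Intact SH-SY5Y cells in 24-well plates were pre-incubated in binding buffer (50 mM Tris pH 7.4, 2% BSA). Incubated with 100 pM [3H]DAMGO plus unlabelled competitor (7 concentrations, 10 pM-1 μM) for 60 min at 37°C. Nonspecific binding defined with 1 μM DAMGO. Cells washed, dissolved in 1 M NaOH and counted by scintillation. Triplicates on at least three plates; Ki from one-site competition fits.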
# Mu-type opioid receptor [7] = target: T1, Mu-type opioid receptor; test: Agonist activity at mu opioid receptor in human SHSY5Y cells assessed as inhibition of forskolin-stimulated cAMP production at 100 nM; format: functional, cell-based; set-up: scale not given: the % may be the effect or the level left; conditions: SH-SY5Y; procedure, shortened: as §3
# [8] = as §1; format: ADME, cell-based
# [9] = as §2; format: ADME, Colon; conditions: Caco-2 cell homogenate
# Rattus norvegicus = organism: Rattus norvegicus; test: Selectivity for rat mu opioid receptor over rat delta opioid receptor
# Procedure, shortened: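 Ratio Kiδ/Kiμ, with both Ki values from competitive displacement binding on prepared rat brain P2 synaptosome membranes. The μ site was labelled with [3H]DAMGO. Ki values are given as mean ± SE, n = 3-4.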
# T1 sequence (P35372 whole entry): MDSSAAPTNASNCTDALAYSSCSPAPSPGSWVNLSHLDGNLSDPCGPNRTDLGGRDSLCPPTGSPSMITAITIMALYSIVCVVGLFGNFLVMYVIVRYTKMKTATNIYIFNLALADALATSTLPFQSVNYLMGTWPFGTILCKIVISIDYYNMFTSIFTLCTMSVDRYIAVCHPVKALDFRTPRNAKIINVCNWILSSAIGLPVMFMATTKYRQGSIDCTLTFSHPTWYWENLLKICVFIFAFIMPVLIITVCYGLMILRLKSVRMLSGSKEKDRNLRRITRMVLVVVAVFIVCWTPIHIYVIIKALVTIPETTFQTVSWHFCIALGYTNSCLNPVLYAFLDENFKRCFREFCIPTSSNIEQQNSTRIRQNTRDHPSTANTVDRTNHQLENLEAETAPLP
# Delta-type opioid receptor, sequence (P33533 whole entry): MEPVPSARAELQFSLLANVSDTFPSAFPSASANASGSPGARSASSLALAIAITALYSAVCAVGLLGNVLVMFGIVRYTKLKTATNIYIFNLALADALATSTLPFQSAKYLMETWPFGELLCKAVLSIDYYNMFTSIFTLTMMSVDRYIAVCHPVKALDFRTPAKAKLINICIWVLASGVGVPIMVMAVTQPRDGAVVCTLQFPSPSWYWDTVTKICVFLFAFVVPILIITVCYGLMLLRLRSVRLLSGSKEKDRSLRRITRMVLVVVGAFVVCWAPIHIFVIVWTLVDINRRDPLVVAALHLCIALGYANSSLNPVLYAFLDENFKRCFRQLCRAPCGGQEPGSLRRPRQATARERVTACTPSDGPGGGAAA
# Mu-type opioid receptor (Rattus norvegicus, UniProt P33535), sequence (P33535 whole entry): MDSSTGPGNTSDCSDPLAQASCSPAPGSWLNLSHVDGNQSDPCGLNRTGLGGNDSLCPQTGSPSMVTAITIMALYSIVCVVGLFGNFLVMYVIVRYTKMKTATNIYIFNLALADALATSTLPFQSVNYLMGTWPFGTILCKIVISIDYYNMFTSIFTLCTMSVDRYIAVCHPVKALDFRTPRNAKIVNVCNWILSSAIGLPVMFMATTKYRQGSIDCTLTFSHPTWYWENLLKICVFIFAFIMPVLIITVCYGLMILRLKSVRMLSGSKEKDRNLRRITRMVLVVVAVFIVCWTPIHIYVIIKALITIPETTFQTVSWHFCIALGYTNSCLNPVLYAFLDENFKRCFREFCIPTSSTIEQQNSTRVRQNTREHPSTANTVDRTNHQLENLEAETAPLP
Structure (SMILES),Ki (Mu-type opioid receptor [6]) [nM],Activity (Mu-type opioid receptor [7]) [%],Papp A→B [8] [×10⁻⁶ cm/s],half-life [9] [min],also measured
Cc1cc(O)cc(C)c1C[C@H](N)C(=O)N1CCC[C@H]1C(=O)N[C@@H](Cc1c[nH]c2ccccc12)C(=O)N[C@@H](Cc1ccccc1)C(N)=O (stereo in doubt; 13) [listing 1 of 2 here],0.059,–,–,–,Papp (Caco-2 [1]): 5.04 ×10⁻⁷ cm/s; Ki (Mu-type opioid receptor [2]): 0.067 nM; t1/2 (Caco-2 [3]): 13.5 min; Ki [4]: 5 nM; IC50 (Mu-type opioid receptor [5]): 0.43 nM
CCCCCCC(N)C(=O)N[C@@H](Cc1c(C)cc(O)cc1C)C(=O)N1CCC[C@H]1C(=O)N[C@@H](Cc1c[nH]c2ccccc12)C(=O)N[C@@H](Cc1ccccc1)C(N)=O (stereo partly drawn) (H-[ξAoc(2)][Dmt]PWF-NH2),0.081,84.3,–,–,IC50 (Mu-type opioid receptor [5]): 0.32 nM
CCCCCCC(NC(=O)[C@H](Cc1ccccc1)NC(=O)[C@H](Cc1c[nH]c2ccccc12)NC(=O)[C@@H]1CCCN1C(=O)[C@@H](N)Cc1ccc(O)cc1)C(N)=O (stereo partly drawn) (H-YPWF[ξAoc(2)]-NH2),121,15.9,0.823,3.5,–
CCCCCCCCCCCCCCCCC(N)C(=O)N[C@@H](Cc1ccc(O)cc1)C(=O)N1CCC[C@H]1C(=O)N[C@@H](Cc1c[nH]c2ccccc12)C(=O)N[C@@H](Cc1ccccc1)C(N)=O (stereo partly drawn) (H-[ξGly(nC16H33)]YPWF-NH2),–,48.4,–,–,–
CCCCCCC(NC(=O)[C@H](Cc1ccccc1)NC(=O)[C@H](Cc1c[nH]c2ccccc12)NC(=O)[C@@H]1CCCN1C(=O)[C@H](Cc1ccc(O)cc1)NC(=O)CCC(=O)N[C@@H]1O[C@H](CO)[C@@H](O)[C@H](O)[C@H]1O)C(N)=O (stereo partly drawn) ({NH(β-D-Glc)-Suc}-YPWF[ξAoc(2)]-NH2),266,–,1.14,33,–
Cc1cc(O)cc(C)c1C[C@H](N)C(=O)N1CCC[C@H]1C(=O)N[C@@H](Cc1c[nH]c2ccccc12)C(=O)N[C@@H](Cc1ccccc1)C(N)=O (stereo in doubt),–,–,–,–,Papp (Caco-2 [1]): 0.196 ×10⁻⁷ cm/s; t1/2 (Caco-2 [3]): 5 min
CCCCCCC(N)C(=O)N[C@@H](Cc1ccc(O)cc1)C(=O)N1CCC[C@H]1C(=O)N[C@@H](Cc1c[nH]c2ccccc12)C(=O)N[C@@H](Cc1ccccc1)C(N)=O (stereo partly drawn),2.15,65.4,3.54,23.2,Ki (Mu-type opioid receptor [2]): 2.86 nM; Ki [4]: 1760 nM; IC50 (Mu-type opioid receptor [5]): 26.3 nM; Ratio Ki (Rattus norvegicus): 614
NC(=O)[C@H](Cc1ccccc1)NC(=O)[C@H](Cc1c[nH]c2ccccc12)NC(=O)[C@@H]1CCCN1C(=O)[C@H](Cc1ccc(O)cc1)NC(=O)CCC(=O)N[C@@H]1O[C@H](CO)[C@@H](O)[C@H](O)[C@H]1O,115,–,0.545,38,Ki (Mu-type opioid receptor [2]): 115 nM; Ki [4]: 6320 nM; Ratio Ki (Rattus norvegicus): 55
CCCCCCCCCCC(N)C(=O)N[C@@H](Cc1ccc(O)cc1)C(=O)N1CCC[C@H]1C(=O)N[C@@H](Cc1c[nH]c2ccccc12)C(=O)N[C@@H](Cc1ccccc1)C(N)=O (stereo partly drawn) (H-[ξGly(decyl)]YPWF-NH2),15.4,55.4,1.24,–,Ki (Mu-type opioid receptor [2]): 14.8 nM; Ki [4]: 836 nM; Ratio Ki (Rattus norvegicus): 56
Cc1cc(O)cc(C)c1C[C@H](N)C(=O)N1CCC[C@H]1C(=O)N[C@@H](Cc1c[nH]c2ccccc12)C(=O)N[C@@H](Cc1ccccc1)C(N)=O (stereo in doubt; 13) [listing 2 of 2 here],–,–,–,–,Ratio Ki (Rattus norvegicus): 75
CCCCCCC(N)C(=O)N[C@@H](Cc1ccc(O)cc1)C(=O)N1CCC[C@H]1C(=O)N[C@@H](Cc1c[nH]c2ccccc12)C(=O)N[C@@H](Cc1ccccc1)C(=O)N[C@@H]1O[C@H](C(N)=O)[C@@H](O)[C@H](O)[C@H]1O (stereo partly drawn) (H-[ξAoc(2)]YPWF-X1),148,36.2,1.62,75,–
NC(=O)[C@H]1O[C@@H](NC(=O)[C@H](Cc2ccccc2)NC(=O)[C@H](Cc2c[nH]c3ccccc23)NC(=O)[C@@H]2CCCN2C(=O)[C@@H](N)Cc2ccc(O)cc2)[C@H](O)[C@@H](O)[C@@H]1O,151,31.5,–,4.3,–
CCCCCCCCCCC(NC(=O)[C@H](Cc1ccccc1)NC(=O)[C@H](Cc1c[nH]c2ccccc12)NC(=O)[C@@H]1CCCN1C(=O)[C@@H](N)Cc1ccc(O)cc1)C(N)=O (stereo partly drawn) (H-YPWF[ξGly(decyl)]-NH2),–,–,0.416,–,–
CCCCCC[C@H](N)C(=O)N[C@@H](Cc1ccc(O)cc1)C(=O)N1CCC[C@H]1C(=O)N[C@@H](Cc1c[nH]c2ccccc12)C(=O)N[C@@H](Cc1ccccc1)C(N)=O,3.02,–,–,23.8,–
CCCCCC[C@@H](N)C(=O)N[C@@H](Cc1ccc(O)cc1)C(=O)N1CCC[C@H]1C(=O)N[C@@H](Cc1c[nH]c2ccccc12)C(=O)N[C@@H](Cc1ccccc1)C(N)=O,2.92,–,–,23.8,–
NC(=O)[C@H](Cc1ccccc1)NC(=O)[C@H](Cc1c[nH]c2ccccc12)NC(=O)[C@@H]1CCCN1C(=O)[C@@H](N)Cc1ccc(O)cc1 [ENDOMORPHIN-1],–,–,0.447,–,–
